Key:
[1] = tested on: pUC19 plasmid DNA; assay: Thermal; type: binding; conditions: pUC19, phosphate buffer, 37 °C, 24 h, up to 5 : 1 BP : MC ratio
[2] = Singlet oxygen quantum yield by 1274 nm emission in CD3OD; type: physicochemical; conditions: 450 nm excitation, under air, 298 K
[3] = tested on: A549 cells; assay: Annexin V-FITC/propidium iodide flow cytometry; type: cell-based, human; conditions: A549, green light irradiation
Summary of the method: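 A549 cells were treated with test compound (1.5 μM or 10 μM, by complex) for 6 h in the dark. They then received 1 h green light (520 nm, 75 J cm–2) followed by 24 h dark incubation, or were kept dark throughout (31 h). Annexin V-FITC (525 nm) and propidium iodide (670 nm) were read by flow cytometry. Quadrants: lower left live, lower right apoptotic, upper left necrotic, upper right secondary necrotic.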

[4] = Photosubstitution quantum yield under blue light; type: physicochemical; conditions: blue light irradiation 450 nm, in water
[5] = tested on: A549 cells; assay: Confocal microscopy of mitochondrial potential; type: cell-based, human; conditions: A549, TMRE and DRAQ5 staining, green light 75 J cm^–2
[6] = Dark stability in aqueous and DMSO solutions; type: physicochemical
Summary of the method: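 Test compound solutions in D2O or DMSO were kept in the dark, with DMSO also held at –20 °C, and monitored over time. Chloride effect in aqueous solution was probed by adding NaCl up to 0.15 M.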

[7] = Water solubility; type: physicochemical
[8] = tested on: A431 and A549 cancer cells; type: cell-based, human; conditions: 520 nm, 75 J cm^–2, compared to the dark control; maximum
Summary of the method: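 Photo index is the ratio of dark EC50 to green-light EC50 (520 nm, 60 min, 75 J cm–2). Light was applied after 6 h or 24 h dark pre-incubation with test compound (37 °C, 7% CO2). EC50 is the concentration giving 50% viability loss versus untreated wells.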

[9] = tested on: A549 cells; assay: Cell fractionation and ruthenium uptake by ICP-MS; type: cell-based, human
Summary of the method: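 A549 cells were exposed to test compound for 6 h in the dark, then harvested. Cytosol, membrane, nuclei and cytoskeleton fractions were separated. Ruthenium in each fraction was quantified by ICP-MS.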

[10] = tested on: pUC19 plasmid DNA; assay: Photoinduced binding to plasmid DNA, agarose gel; conditions: pUC19, 50 : 1 BP : MC, λirr = 520 nm, 5–60 min
Summary of the method: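 pUC19 plasmid was mixed with test compound (50:1 BP:MC) and irradiated at 520 nm for 5, 15, 30, 45 or 60 min. Controls were dark and irradiated DNA alone and a dark 50:1 sample. Cisplatin was included as a reference. Agarose gel with lambda DNA marker; linear dimer, open circular and supercoiled forms were scored.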

[11] = reference value, CD3OD; cited from earlier work

N.N.[Cl][Pt][Cl] [Cisplatin, cis-diamineplatinum(II) dichloride, reference compound]
dark thermal DNA binding [1]: typical DNA binding results

[Ru(biqbpy)(dmso)Cl]Cl [[1]Cl]
quantum yield of 1O2 generation (Φ1O2) [2]: 1.3%
type of cell death (photocytotoxicity) [3]: apoptosis without any sign of necrosis
photosubstitution quantum yield (ΦPS) [4]: 0.3%
effect of light irradiation on mitochondria and nuclear DNA [5]: diminished the mitochondrial membrane potential and induced chromosomal condensation
dark stability of DMSO solution ([6]; DMSO, –20 °C): stable in the dark at –20 °C for at least six months
stability of Ru–S bond with dmso ligand ([6]; aqueous or DMSO solutions, 298 K): remained stable
hydrolysis of chloride ligand ([6]; upon dissolution in deionized water or D2O): immediately hydrolysed
solubility in water [7]: water-soluble
photo-indices (increase in cytotoxicity after green light vs dark) [8]: up to 22
dark thermal DNA binding [1]: negligible binding
preference for the membrane fraction (intracellular distribution) ([9]; A549, 6 h in the dark at EC50 concentration, cell fractionation): strong
total uptake (ruthenium) ([9]; A549, 6 h in the dark at concentration corresponding to the EC50 value, ICP-MS): 16 ng/10^6 cells
photoinduced DNA binding [10]: significant retardation of the SC form

[Cl][Ru][Cl].c1ccc(-c2ccccn2)nc1.c1ccc(-c2ccccn2)nc1.c1ccc(-c2ccccn2)nc1 [[Ru(bpy)3]Cl2]
quantum yield of 1O2 generation (Φref) [11]: 73%

Source: paper PMC6018302 (Chemical Science, 2016)
